Sampled rows, rich in hits. Any-hit rate of the full collection: about 4.6%.
OX1R antag-1 – blocks the human orexin 1 receptor; O43613; AID 485270; inhibition, % at 6.6 µM; hit rate 1.8% among 330,000; OX1R-expressing cells, FRET antagonist read-out; in the data active = inhibition mostly above about 38%, no sharp cut-off; inactive = mostly below about 40%;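 note: 0% = agonist challenge alone and 100% = reference antagonist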
CHO parental Ca – counter-screen: ATP calcium response change in parental CHO cells; parental CHO-K1, ATP-induced calcium, Fluo-8 fluorescence; hit rate 0.63% among 330,000; inhibition, % at 5.6 µM; AID 463079;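 active = inhibition above that plate's mean sample inhibition plus 3 SD, cut at about 26% in these data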;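 note: 0% = ATP-challenged DMSO wells and 100% = DMSO wells without ATP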
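Material: parental CHO cells / Compound: single nominal dose of 5.6 µM per compound / Signal: Fluo-8 fluorescence / Replicates: singlicate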
TAAR1 antagonist – human TAAR1 antagonism; Q96RJ0; CHO RD-HGA16 TAAR1, Fluo-8 calcium fluorescence, antagonist; inhibition, % at 3 µM; hit rate 1.5% among 360,000; AID 624466;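 active = inhibition above a per-plate cutoff, the mean inhibition of test compounds on that plate plus 3 SD, cut at about 49% in these data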;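 note: 0% = DMSO plus EC80 beta-PEA response and 100% = DMSO alone without agonist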
Target sequence (Q96RJ0 whole entry, looked up): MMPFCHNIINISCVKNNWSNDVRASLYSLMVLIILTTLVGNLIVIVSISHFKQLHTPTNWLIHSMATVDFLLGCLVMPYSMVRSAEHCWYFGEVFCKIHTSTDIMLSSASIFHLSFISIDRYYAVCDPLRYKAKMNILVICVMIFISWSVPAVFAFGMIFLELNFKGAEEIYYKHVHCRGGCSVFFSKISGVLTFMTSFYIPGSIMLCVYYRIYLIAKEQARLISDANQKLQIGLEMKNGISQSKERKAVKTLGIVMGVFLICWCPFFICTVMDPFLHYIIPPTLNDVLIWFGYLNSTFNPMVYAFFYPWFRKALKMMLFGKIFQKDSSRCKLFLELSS
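Material: CHO RD-HGA16 cells bearing hTAAR1; compound dosing: one-point dosing, 3 µM nominal final; schedule: dye loading 75 min at 37 °C, then 30 min room temperature; measured by: calcium fluorescence with Fluo-8; control set: vehicle and agonist controls; replication: n of 1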
TAAR1 agonist – agonists of human TAAR1; hit rate 0.99% among 360,000; CHO RD-HGA16 TAAR1, Fluo-8 calcium fluorescence; vehicle wells 0%, saturating PEA agonist 100%; activation, % at 3 µM; Q96RJ0;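 active = activation above the mean activation of all test compounds in the run plus 3 SD, cut at about 38% in these data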
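System: CHO-derived RD-HGA16 cells with stable Gα16 and human TAAR1 / Times: 17-24 h plating, Fluo-8 75 min 37 °C, 30 min RT / Technique: calcium-sensitive Fluo-8 signal, excitation 470-495, emission 515-575 nm / Measure: % activation relative to PEA EC100 response / Benchmarks: DMSO and PEA EC100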
GPR7 antagonist – antagonists of human GPR7 (neuropeptides B/W receptor 1) | P48145 | GPR7-expressing cells, fluorescence antagonist assay | inhibition, % at 4.4 µM | hit rate 1.1% among 290,000 | AID 1861; in the data active = inhibition above about 16%, passing the limit was not always enough;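 note: cells stimulated with the agonist NPW; 0% = agonist with vehicle and 100% = vehicle without agonist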
Target sequence (P48145 whole entry, looked up): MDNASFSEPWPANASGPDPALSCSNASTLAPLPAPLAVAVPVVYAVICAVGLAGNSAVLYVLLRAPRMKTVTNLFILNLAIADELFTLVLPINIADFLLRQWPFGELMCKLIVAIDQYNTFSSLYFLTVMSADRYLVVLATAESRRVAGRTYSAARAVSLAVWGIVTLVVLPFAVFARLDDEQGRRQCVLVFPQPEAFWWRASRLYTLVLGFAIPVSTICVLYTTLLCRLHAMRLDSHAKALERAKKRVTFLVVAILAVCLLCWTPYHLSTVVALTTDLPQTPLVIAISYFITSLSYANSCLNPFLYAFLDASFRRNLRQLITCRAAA
OX1R antag-2 – blocks the human orexin 1 receptor; hit rate 0.43% among 330,000; O43613; CHO/OX1R cells, Fluo-8 calcium fluorescence, orexin A; AID 434989; inhibition, % at 5 µM;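 active = inhibition above its plate's threshold, mean inhibition of all tested compounds on the plate plus 3 SD, cut at about 37% in these data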;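 note: 0% = orexin A challenge wells and 100% = SB-334867-A antagonist wells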
nonsel antag count – nonselective antagonist in TAAR1 antagonist counter-screen; shares compounds with TAAR1 antagonist; counterscreen cell line, calcium fluorescence, antagonist mode; inhibition, % at 3 µM; hit rate 77% among 2,400; in the data active = inhibition above about 22%;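 note: CHO-Ga16 host cells stimulated with ATP at an EC80 level; 0% = agonist EC80 plus vehicle and 100% = vehicle without agonist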
TAAR1 antag conf – confirmation of human TAAR1 antagonists; shares compounds with TAAR1 antagonist; TAAR1-expressing cells, fluorescence antagonist read-out; inhibition, % at 3 µM; hit rate 40% among 2,400; AID 651785; in the data active = inhibition above about 49%;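 note: CHO-Ga16 host cells challenged with agonist PEA near its EC80; 0% = agonist at EC80 plus vehicle and 100% = vehicle with no agonist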
Ga16 nonsel ag – nonselective Ga16 agonism, counter-screen. shares compounds with TAAR1 antagonist. AID 651953. hit rate 18% among 2,400. activation, % at 3 µM. Ga16-expressing cells, calcium fluorescence, agonist counterscreen; in the data active = activation above about 12%;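 note: 0% = vehicle wells and 100% = saturating stimulus response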
TAAR1 ag counter – TAAR1 agonism, antagonist counter-screen. hit rate 2% among 2,400. AID 651955. hTAAR1 cell line, fluorescence activation, agonist mode. activation, % at 3 µM. shares compounds with TAAR1 antagonist; in the data active = activation above about 37%;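 note: CHO cells stably expressing TAAR1 with calcium dye readout; 0% = DMSO vehicle and 100% = full agonist response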
The depositor's hits bear a star; · = no result given.

SMILES	OX1R antag-1	CHO parental Ca	TAAR1 antagonist	TAAR1 agonist	GPR7 antagonist	OX1R antag-2	nonsel antag count	TAAR1 antag conf	Ga16 nonsel ag	TAAR1 ag counter
CCCCn1c(=O)n(CC(=O)NCc2ccc(C)cc2)c(=O)c2c1nc(CO)n2CCC	20.9	-15.4	50.3*	10.8	-11.3	-13.7	21.9*	39.3	5.8	4.1
COc1ccnc(Oc2ccc(F)cc2)c1C(=O)N/C=N/OCc1ccc(Cl)cc1Cl	8.7	-9.9	62.6*	34.9	-14.5	-8.9	28.6*	57.1*	13.5*	21.9
O=C(Nc1ccc(N2CCN(C(=O)c3ccccc3)CC2)c(Cl)c1)c1ccc(Br)o1	13.4	3.4	68.5*	16.7	6.0	4.5	35.1*	46.9	8.4	5.2
O=c1cc(CN2CCN(c3ccc(Cl)c(Cl)c3)CC2)c2ccccc2o1	·	·	-29.8	-1.4	·	·	·	·	·	·
COc1nc(N)c(C#N)c(-c2ccc(N(C)CCC#N)cc2)c1C#N	11.9	-7.6	80.6*	25.6	0.6	9.1	29.2*	52.3*	17.3*	22.4
C[C@H](O)[C@@H]1C(=O)N2CCc3c([nH]c4cccc(-c5ccccc5)c34)[C@@H]2C[C@@H]1N(C)C(=O)OCc1ccccc1	·	·	22.3	0.3	·	·	·	·	·	·
CCOc1ccc(-c2ccc(/C=C3/C(=N)N4C(C)=CSC4=NC3=O)o2)c([N+](=O)[O-])c1	9.7	-0.4	58.7*	11.9	-10.7	0.3	38.5*	49.5*	8.7	3.0
O=C(c1ccc(N2CN(C(=O)c3ccco3)c3nc4ccccc4nc32)cc1)N1CCOCC1	16.8	-18.9	53.5*	26.2	-18.9	5.9	21.1	42.8	9.7	9.0
O=C(Nc1cccc(-c2csc(Nc3ccccc3)n2)c1)c1ccccc1	55.3	-12.4	64.5*	10.2	·	-30.8	27.8*	33.4	1.6	-0.3
Cc1cccc(NC(=O)c2cc(-c3ccccn3)nc3ccccc23)c1C	5.5	-23.3	70.3*	7.7	-4.7	-11.0	33.9*	56.0*	10.6	8.3
O=C(C1=C[C@H](c2coc3ccccc3c2=O)C[C@H](OCc2ccc(CO)cc2)O1)N1CCN(Cc2ccc3c(c2)OCO3)CC1	34.6	-20.0	49.5*	5.7	11.2	-32.8	20.8	16.8	4.1	0.9
O=C(OC1CCCCC1)c1cc2ccccc2oc1=O	12.8	-10.3	3.2	5.8	0.7	-13.8	·	·	·	·
CC(=O)Nc1ccc(S(=O)(=O)NCc2nc(-c3ccc(C)cc3)no2)cc1	13.9	-18.5	-23.5	-0.7	-16.2	-13.4	·	·	·	·
C[C@H](CO)N1C[C@H](C)[C@@H](CN(C)C)Oc2c(NS(=O)(=O)c3cccs3)cccc2C1=O	-2.3	-8.4	-4.3	2.6	·	13.7	·	·	·	·
COc1cc(-c2nnc(SCC(=O)c3ccc(C)cc3)o2)cc(OC)c1OC	11.5	-32.8	54.2*	3.7	-5.0	-16.6	26.2*	27.9	4.0	1.1
COc1ccc(CC(=O)Nc2cccc(-c3nnc(-c4ccc(C)cc4)o3)c2)cc1OC	25.8	-9.2	82.0*	23.9	-9.5	-30.3	52.6*	69.1*	17.2*	15.2
CNC(C)C#Cc1ccc2c(=O)c3c(OC)cccc3oc2c1 (stereo not drawn)	49.1	-9.6	·	·	5.3	-19.1	·	·	·	·
O=C(CCCOc1ccc(Cl)cc1Cl)N1CCCc2ccccc21	10.5	-42.1	49.9*	5.9	8.0	-29.1	14.0	12.2	0.4	-0.8
CC1C(=O)N(Cc2cn(CCC3OCCO3)nn2)CCS(=O)(=O)N1Cc1ccc(-c2ccc(Cl)c(Cl)c2)cc1 (stereo not drawn)	·	·	75.2*	19.7	·	·	37.9*	41.2	14.8*	8.7
Cc1ccc(C2(C)NC(=O)N(CC(=O)Nc3cccnc3Cl)C2=O)cc1 (stereo not drawn)	16.3	-9.5	13.6	5.5	4.2	9.5	·	·	·	·
CCOC(=O)c1ccc(NC(=O)Nc2nncs2)cc1	·	·	5.6	12.8	·	·	·	·	·	·
CCC(=O)Nc1cccc(-c2nnc(-c3ccccc3)o2)c1	21.0	-19.5	12.5	6.8	·	-8.1	·	·	·	·
COc1ccc(CC(=O)Nc2cccc(-c3nnc(-c4ccccc4)o3)c2)cc1OC	·	·	71.4*	29.0	-17.0	·	56.7*	72.5*	18.1*	16.7
CCOc1cccc(CNCCO)c1OCc1ccc(Cl)cc1	7.3	-17.6	12.0	8.4	0.0	-21.1	·	·	·	·
COc1ccc(NC(=O)c2cccc3c(-c4cnn(C)c4)coc23)cc1	·	·	4.3	6.8	·	·	·	·	·	·
SMILES	OX1R antag-1	CHO parental Ca	TAAR1 antagonist	TAAR1 agonist	GPR7 antagonist	OX1R antag-2	nonsel antag count	TAAR1 antag conf	Ga16 nonsel ag	TAAR1 ag counter
COC(=O)Cc1nnn2c1[C@H](C)[C@H](c1cccc(OC)c1OC)OCC2	·	·	-5.4	3.0	·	·	·	·	·	·
CC(NC(=O)c1ccc(CS(=O)(=O)c2ccc(Cl)cc2)o1)c1ccc2c(c1)OCCO2 (stereo not drawn)	20.8	-18.3	59.0*	19.0	2.0	-21.2	31.8*	52.9*	11.5	9.5
COc1ccccc1N(C)S(=O)(=O)c1ccc(C(=O)N(C)Cc2ccc(Cl)s2)cc1	11.7	-22.9	51.0*	14.5	·	-9.9	26.8*	37.5	8.1	6.6
C=CCN1C(=O)CSc2ccc(C(=O)NCCC3=CCCCC3)cc21	12.9	-21.4	54.7*	19.8	-3.0	-31.1	37.8*	49.7*	14.2*	10.9
COC(=O)[C@]12C[C@H](CC(=O)NCc3ccc(C)o3)C(=O)N(Cc3ccc4c(c3)OCO4)C1=C[C@H](C(C)(C)C)O[C@@H]2C	·	·	-20.1	-0.8	·	·	·	·	·	·
Cc1ccc2nc3c(cc(C(=O)NC4CCCCC4)c(=N)n3C3CCCCC3)c(=O)n2c1	16.7	-14.8	-16.2	0.3	-17.7	-11.7	·	·	·	·
CNC(=O)C(C)c1ncc(C(F)(F)F)cc1Cl (stereo not drawn)	16.7	-13.0	98.2*	-2.6	-7.2	-26.1	2.4	-5.2	-0.7	-1.8
Cc1ccccc1-c1ccc2c(c1)[C@@H]1C[C@H](N(C)C(=O)c3ccco3)[C@H]([C@H](C)O)CN1CC2	·	·	-9.4	1.3	·	·	·	·	·	·
COc1ccc(/C=C2\Oc3cc(OCC(=O)N4CCC[C@H]4CO)ccc3C2=O)c(OC)c1	25.0	-10.6	·	·	-6.7	-22.1	·	·	·	·

High-throughput results deposited in PubChem by The Scripps Research Institute Molecular Screening Center.
